This note sets out measurements from ChEMBL document CHEMBL1122206, “Use of adenine nucleotide derivatives to assess the potential of exo-active-site-directed reagents as species- or isozyme-specific enzyme inactivators. 5. Interactions of adenosine 5'-triphosphate derivatives with rat pyruvate kinases, Escherichia coli thymidine kinase, and yeast and rat …” (1982).

For experiment [1], the target named is T1, Hexokinase-2 (Rattus norvegicus) (UniProt P27881).
T1 sequence (whole entry): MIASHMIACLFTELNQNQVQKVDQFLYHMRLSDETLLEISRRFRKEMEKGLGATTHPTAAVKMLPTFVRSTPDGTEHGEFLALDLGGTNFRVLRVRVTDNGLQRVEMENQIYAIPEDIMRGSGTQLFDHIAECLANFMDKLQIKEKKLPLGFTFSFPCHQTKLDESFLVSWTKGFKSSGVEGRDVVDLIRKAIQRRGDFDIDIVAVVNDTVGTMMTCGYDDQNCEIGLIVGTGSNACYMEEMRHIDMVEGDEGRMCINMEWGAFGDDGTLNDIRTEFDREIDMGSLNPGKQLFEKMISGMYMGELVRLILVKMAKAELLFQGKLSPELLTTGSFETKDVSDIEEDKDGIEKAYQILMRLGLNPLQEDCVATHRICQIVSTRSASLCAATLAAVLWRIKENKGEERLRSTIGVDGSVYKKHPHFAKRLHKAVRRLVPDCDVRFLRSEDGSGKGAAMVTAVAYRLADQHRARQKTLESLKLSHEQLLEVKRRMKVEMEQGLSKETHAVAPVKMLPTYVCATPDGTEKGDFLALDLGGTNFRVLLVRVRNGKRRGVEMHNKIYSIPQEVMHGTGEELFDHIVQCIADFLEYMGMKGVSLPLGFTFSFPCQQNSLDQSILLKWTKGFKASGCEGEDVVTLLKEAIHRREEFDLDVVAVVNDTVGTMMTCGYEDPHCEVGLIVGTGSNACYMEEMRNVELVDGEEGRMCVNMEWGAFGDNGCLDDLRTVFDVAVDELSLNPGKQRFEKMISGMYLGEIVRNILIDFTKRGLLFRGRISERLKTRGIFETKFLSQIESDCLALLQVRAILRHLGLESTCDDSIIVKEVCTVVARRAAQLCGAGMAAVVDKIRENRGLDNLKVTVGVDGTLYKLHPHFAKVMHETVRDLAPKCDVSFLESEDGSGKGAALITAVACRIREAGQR
The experiment can be described thus: Time dependent inhibition of hexokinase 2 activity after 6 h, at 5 mM compound.

Experiment [2] is described as follows: Substrate concentration for half maximal velocity was reported for rat hexokinase III. A digest of the protocol:
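Coupled glucose-6-phosphate dehydrogenase/NADP assay: A340 rate at 22 °C in 0.05 M Tris-HCl pH 7.6 with 6.6 mM MgCl2, 10 mM α-D-glucose and 0.93 mM NADP, nucleotide varied. KM was taken from linear double-reciprocal plots. Rat HK I and III came from electrofocused, dialysed liver extract, HK II from dialysed muscle extract, and yeast HK was isoelectric-focused.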

As to `Nc1ncnc2c1ncn2[C@@H]1O[C@H](COP(=O)(O)OP(=O)(O)OP(=O)(O)O)[C@@H](O)[C@H]1O`, in experiment [1], the inhibition came to 0%. For the same molecule, the Michaelis constant (Km) in experiment [2] was determined as 910 µM.

As a reminder, the inhibition is how much of the control response was suppressed. Lower therefore signals a weak effect. In general, Km refers to the concentration of substrate that gives half-maximal velocity.
